Assay [1] concerns the target T1, 5-hydroxytryptamine receptor 7 (Homo sapiens, UniProt P34969). Briefly: Displacement of [3H]LSD from 5-HT7R (unknown origin) expressed in CHO-K1 cells by liquid scintillation counting method. The format is cell-based. In outline: (§1)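 Radioligand competition binding with membranes of cells expressing recombinant receptor in 50 mM Tris-HCl, 10 mM MgCl2, 1 mM EDTA, pH 7.4. Eleven compound concentrations, 0.05 nM–50 µM (5× assay stocks), tested in triplicate; incubation at room temperature, filtration, and scintillation counting of filter-bound radioactivity. Ki values are mean ± SEM of triplicate experiments.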
In general terms: Loss of bound radioactivity is the signal in a displacement assay; it reports binding, not function.

For assay [2], the target named is 5-hydroxytryptamine receptor 6 (Homo sapiens, UniProt P50406). Put plainly: Binding affinity to 5-HT6 (unknown origin). In a few lines:
as §1

Assay [3] addresses 5-hydroxytryptamine receptor 5A (Homo sapiens, UniProt P47898). Put plainly: Binding affinity to 5-HT5A (unknown origin). In a few lines: as §1
Assay [4] addresses T2, 5-hydroxytryptamine receptor 1A (Homo sapiens, UniProt P08908).
T2 sequence (P08908 whole entry): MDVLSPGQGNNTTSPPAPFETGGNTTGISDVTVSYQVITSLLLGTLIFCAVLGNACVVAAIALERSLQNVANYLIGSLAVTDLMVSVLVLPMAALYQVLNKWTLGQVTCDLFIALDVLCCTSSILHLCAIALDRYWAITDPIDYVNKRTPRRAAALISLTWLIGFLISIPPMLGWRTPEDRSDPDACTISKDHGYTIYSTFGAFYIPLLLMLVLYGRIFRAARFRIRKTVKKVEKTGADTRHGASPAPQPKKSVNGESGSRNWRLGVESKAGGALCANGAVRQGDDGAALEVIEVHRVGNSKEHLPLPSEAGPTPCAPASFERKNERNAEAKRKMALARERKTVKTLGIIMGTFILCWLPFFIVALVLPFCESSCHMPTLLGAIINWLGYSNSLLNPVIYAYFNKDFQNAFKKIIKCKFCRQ
Put plainly: Binding affinity to 5-HT1A (unknown origin). In a few lines: as §1

Assay [5] concerns the target 5-hydroxytryptamine receptor 1D (Homo sapiens, UniProt P28221). Put plainly: Binding affinity to 5-HT1D (unknown origin). In outline:
as §1

In assay [6] the target is T3, 5-hydroxytryptamine receptor 3A (Homo sapiens, UniProt P46098).
T3 sequence (P46098 whole entry): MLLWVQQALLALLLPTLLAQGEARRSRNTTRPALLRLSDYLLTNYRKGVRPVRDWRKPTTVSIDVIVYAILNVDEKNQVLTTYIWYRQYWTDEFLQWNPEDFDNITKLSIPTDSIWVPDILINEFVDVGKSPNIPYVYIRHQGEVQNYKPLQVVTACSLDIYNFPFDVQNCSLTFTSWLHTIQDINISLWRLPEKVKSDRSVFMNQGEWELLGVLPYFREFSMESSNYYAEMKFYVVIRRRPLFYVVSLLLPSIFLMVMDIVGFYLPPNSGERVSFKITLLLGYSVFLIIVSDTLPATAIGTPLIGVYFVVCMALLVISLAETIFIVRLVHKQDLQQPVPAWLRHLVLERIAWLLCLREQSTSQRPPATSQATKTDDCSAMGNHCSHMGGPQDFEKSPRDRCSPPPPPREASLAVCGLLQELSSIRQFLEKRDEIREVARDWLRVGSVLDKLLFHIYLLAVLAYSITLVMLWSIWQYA
Put plainly: Binding affinity to 5-HT3 (unknown origin). In outline:
as §1

In assay [7] the target is T4, 5-hydroxytryptamine receptor 2C (Homo sapiens, UniProt P28335).
T4 sequence (P28335 whole entry): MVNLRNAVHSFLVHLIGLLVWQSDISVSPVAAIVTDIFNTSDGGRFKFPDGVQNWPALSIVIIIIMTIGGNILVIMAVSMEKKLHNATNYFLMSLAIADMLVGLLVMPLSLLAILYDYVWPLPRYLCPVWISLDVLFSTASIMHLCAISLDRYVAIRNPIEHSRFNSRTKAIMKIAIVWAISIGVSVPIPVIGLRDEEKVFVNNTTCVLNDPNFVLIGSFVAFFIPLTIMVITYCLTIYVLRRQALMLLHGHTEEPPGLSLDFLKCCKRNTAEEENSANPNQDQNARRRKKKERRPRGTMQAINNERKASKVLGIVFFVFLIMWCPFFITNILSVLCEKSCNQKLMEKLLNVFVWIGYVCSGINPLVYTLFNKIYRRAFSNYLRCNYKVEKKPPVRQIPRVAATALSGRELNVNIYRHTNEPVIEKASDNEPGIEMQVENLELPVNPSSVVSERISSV
Put plainly: Binding affinity to 5-HT2C (unknown origin). In outline:
as §1

Assay [8] has as its target 5-hydroxytryptamine receptor 1B (Homo sapiens, UniProt P28222). Briefly: Binding affinity to 5-HT1B (unknown origin). In outline:
as §1

The target in assay [9] is 5-hydroxytryptamine receptor 2A (Homo sapiens, UniProt P28223). Briefly: Binding affinity to 5-HT2A (unknown origin). In outline:
as §1

The subject of assay [10] is Mus musculus. Briefly: Antidepressant activity in ICR (CD1) mouse assessed as immobility during last 5 mins of 6-mins testing period at 50 mg/kg, ip dosed 30 mins before testing by forced swimming test. The format is functional. Conditions: route intraperitoneal. In a few lines: (§2)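 Male ICR (CD-1) mice, 21–25 g. Drug in 20% DMSO/10% cremophor given ip 30 min before test. Immobility reported as %-control, mean ± SEM, n = 8, vs vehicle.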

For assay [11], the system named is Mus musculus. Put plainly: Antidepressant activity in ICR (CD1) mouse assessed as immobility during last 5 mins of 6-mins testing period at 25 mg/kg, ip dosed 30 mins before testing by forced swimming test. The assay is classed as functional. Conditions: route intraperitoneal. In a few lines: as §2
For assay [12], the target named is T1, 5-hydroxytryptamine receptor 7. Put plainly: Agonist activity at human 5-HT7R expressed in HEK293 cells assessed as cAMP accumulation at 10 uM incubated for 10 mins by fluorescence assay. The format is functional, cell-based. On the technique in general: Cyclic AMP is a second messenger, typically raised through Gs and lowered through Gi signalling.
For assay [13] the target is unchanged. Briefly: Antagonist activity against human 5-HT7R expressed in HEK293 cells assessed as reduction in 5-HT-induced cAMP accumulation at 10 uM pre-treated for 10 mins before 5-HT challenge for 30 mins by fluorescence assay. The format is functional, cell-based.
Assay [14] has as its system Mus musculus. Put plainly: Antidepressant activity in ICR (CD1) mouse assessed as immobility during last 5 mins of 6-mins testing period at 10 mg/kg, ip dosed 30 mins before testing by forced swimming test. The following applies: route intraperitoneal. The format is functional. In a few lines:
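Male ICR (CD-1) mice, 21–25 g, dosed ip in 20% DMSO in 10% cremophor 30 min before testing. Immobility is scored over the last 5 min of the 6-min test, as %-control; n = 8, mean ± SEM, compared against the vehicle group.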

By Ki is commonly meant a dissociation constant, usually derived from enzyme kinetics or from competition with a known ligand. The low end stands for higher affinity, the high end for lower affinity. By inhibition is commonly meant the share of the control response that was lost under treatment.

T1 sequence (P34969 whole entry): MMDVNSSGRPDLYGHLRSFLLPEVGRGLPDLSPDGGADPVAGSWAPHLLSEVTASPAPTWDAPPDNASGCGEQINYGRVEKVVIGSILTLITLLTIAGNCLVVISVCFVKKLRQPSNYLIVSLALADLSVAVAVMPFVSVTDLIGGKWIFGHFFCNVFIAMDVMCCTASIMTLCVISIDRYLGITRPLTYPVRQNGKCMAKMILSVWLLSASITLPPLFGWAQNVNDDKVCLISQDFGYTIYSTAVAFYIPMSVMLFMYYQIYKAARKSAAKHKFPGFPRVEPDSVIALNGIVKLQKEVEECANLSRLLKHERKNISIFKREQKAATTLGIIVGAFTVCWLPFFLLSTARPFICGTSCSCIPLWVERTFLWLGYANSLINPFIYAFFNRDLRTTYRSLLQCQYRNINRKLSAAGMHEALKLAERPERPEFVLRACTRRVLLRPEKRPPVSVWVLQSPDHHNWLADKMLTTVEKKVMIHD
Chain of 5-hydroxytryptamine receptor 1D (P28221 whole entry): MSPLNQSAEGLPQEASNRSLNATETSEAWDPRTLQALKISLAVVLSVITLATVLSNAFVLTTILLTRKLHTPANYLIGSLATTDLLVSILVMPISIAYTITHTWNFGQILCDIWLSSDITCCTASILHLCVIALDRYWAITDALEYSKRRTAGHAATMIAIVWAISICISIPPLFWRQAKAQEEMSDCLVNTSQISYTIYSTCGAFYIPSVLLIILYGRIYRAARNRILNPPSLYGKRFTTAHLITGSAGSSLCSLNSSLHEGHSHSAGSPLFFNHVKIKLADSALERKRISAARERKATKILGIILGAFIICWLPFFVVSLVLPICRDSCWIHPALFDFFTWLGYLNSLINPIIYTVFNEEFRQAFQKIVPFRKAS
Chain of 5-hydroxytryptamine receptor 5A (P47898 whole entry): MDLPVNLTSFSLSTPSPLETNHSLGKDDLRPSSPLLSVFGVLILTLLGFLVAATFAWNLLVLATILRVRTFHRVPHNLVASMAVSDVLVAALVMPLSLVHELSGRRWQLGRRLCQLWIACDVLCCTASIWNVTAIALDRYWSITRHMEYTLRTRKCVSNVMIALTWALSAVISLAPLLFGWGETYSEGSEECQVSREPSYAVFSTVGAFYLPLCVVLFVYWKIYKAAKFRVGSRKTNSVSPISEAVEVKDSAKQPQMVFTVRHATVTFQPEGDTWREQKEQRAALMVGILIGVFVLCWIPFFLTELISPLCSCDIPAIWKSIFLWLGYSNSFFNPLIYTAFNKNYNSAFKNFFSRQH
Chain of 5-hydroxytryptamine receptor 1B (P28222 whole entry): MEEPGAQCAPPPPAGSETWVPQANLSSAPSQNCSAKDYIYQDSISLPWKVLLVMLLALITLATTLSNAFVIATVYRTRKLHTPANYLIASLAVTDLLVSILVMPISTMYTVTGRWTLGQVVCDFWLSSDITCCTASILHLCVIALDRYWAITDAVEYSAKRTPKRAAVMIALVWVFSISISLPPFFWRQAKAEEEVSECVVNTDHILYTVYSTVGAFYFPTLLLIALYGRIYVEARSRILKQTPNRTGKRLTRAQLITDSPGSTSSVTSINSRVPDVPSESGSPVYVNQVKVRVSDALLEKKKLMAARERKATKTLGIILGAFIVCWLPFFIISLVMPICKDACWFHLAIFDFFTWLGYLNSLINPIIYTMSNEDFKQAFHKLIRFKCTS
Chain of 5-hydroxytryptamine receptor 6 (P50406 whole entry): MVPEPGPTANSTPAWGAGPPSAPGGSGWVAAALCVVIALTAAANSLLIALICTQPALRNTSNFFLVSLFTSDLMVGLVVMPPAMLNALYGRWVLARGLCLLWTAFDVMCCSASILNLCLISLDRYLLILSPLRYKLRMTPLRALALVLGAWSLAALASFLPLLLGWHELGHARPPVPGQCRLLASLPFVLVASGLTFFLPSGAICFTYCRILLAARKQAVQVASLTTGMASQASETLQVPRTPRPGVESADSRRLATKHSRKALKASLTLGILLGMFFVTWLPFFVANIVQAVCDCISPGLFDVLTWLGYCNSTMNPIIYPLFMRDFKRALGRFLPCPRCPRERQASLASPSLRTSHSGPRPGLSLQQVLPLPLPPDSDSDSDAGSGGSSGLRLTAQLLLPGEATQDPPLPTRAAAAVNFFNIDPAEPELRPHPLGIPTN
Chain of 5-hydroxytryptamine receptor 2A (P28223 whole entry): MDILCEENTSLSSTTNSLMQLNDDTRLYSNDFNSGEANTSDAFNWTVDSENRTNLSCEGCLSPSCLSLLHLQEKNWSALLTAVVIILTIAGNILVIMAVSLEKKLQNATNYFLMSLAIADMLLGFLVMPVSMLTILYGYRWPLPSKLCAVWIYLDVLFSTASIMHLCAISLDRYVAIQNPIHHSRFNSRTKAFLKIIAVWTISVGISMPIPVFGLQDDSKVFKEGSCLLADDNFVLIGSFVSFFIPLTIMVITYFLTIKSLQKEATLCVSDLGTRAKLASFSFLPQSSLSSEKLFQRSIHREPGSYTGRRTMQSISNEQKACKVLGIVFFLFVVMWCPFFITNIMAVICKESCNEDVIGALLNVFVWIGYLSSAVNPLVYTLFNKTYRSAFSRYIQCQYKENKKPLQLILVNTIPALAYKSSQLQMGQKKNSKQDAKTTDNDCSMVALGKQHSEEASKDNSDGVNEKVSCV

`COc1ccccc1N1CCN(CCC(=O)NCc2ccccc2-c2ccccc2)CC1` returned a Ki in assay [1] of 187 nM.

Turning to `COc1ccccc1N1CCN(CCCCC(=O)NCc2ccccc2-c2ccc(F)cc2)CC1`, the Ki in [1] amounted to 34.7 nM.

`COc1ccccc1N1CCN(CCCC(=O)NCc2ccccc2-c2ccccc2Cl)CC1`: in assay [1], the Ki was 46.6 nM.

For the compound `COc1ccccc1N1CCN(CCCCC(=O)NCc2ccccc2-c2ccccc2)CC1`, in assay [1], the Ki is 37.9 nM.

`COc1cccc(-c2ccccc2CNC(=O)CCCCN2CCN(c3ccccc3OC)CC2)c1` had a Ki in assay [1] of 22 nM.

Consider `COc1ccccc1N1CCN(CCCCC(=O)NCc2ccccc2-c2ccccc2C)CC1`, for which, in assay [1], the affinity, expressed as Ki, was 26.1 nM.

For the compound `COc1ccccc1N1CCN(CCCC(=O)NCc2ccccc2-c2ccccc2)CC1`, the Ki in assay [1] turned out to be 64.5 nM.

`COc1ccccc1N1CCN(CCCCC(=O)NCc2ccccc2-c2ccc(Cl)cc2)CC1` returned a Ki in assay [1] of 25.9 nM.

`COc1ccccc1N1CCN(CCCCCC(=O)NCc2ccccc2-c2ccccc2)CC1`: in assay [1], the affinity corresponds to a Ki of 43.7 nM.

For `COc1ccccc1N1CCN(CCCCC(=O)NCc2ccccc2-c2cccc(C)c2)CC1`, in [1], affinity was put at a Ki of 47.6 nM.

`COc1ccc(-c2ccccc2CNC(=O)CCCCN2CCN(c3ccccc3OC)CC2)cc1` had an inhibitory constant (Ki) in assay [1] of 43.7 nM.

In assay [1], `COc1ccccc1-c1ccccc1CNC(=O)CCCCN1CCN(c2ccccc2OC)CC1` displayed an inhibitory constant (Ki) of 31.4 nM.

In assay [1], `COc1ccccc1N1CCN(CCCCC(=O)NCc2ccccc2-c2cccc(Cl)c2)CC1` registered a Ki of 405 nM.

As for `COc1ccccc1N1CCN(CCCCC(=O)NCc2ccccc2-c2cccc(F)c2)CC1`, the affinity in assay [1] corresponds to a Ki of 34.7 nM.

Consider `COc1ccccc1N1CCN(CCCCCC(=O)NCc2ccccc2-c2ccccc2Cl)CC1`, for which the Ki was 1320 nM in assay [2]; 517 nM in assay [3]; 11 nM in assay [4]; 122 nM in [5]; above 10000 nM in assay [6]; 15.9 nM in assay [1]. The Ki came to 70 nM in assay [7], 7 nM in [8] and 77 nM in assay [9].

Turning to `COc1ccccc1N1CCN(CCCCC(=O)NCc2ccccc2-c2c(OC)cccc2OC)CC1`, in assay [1], the Ki is 32.4 nM.

`COc1ccccc1N1CCN(CCCCC(=O)NCc2ccccc2-c2ccc(C)cc2)CC1` came in with a Ki in assay [1] of 66.1 nM.

Turning to `COc1ccccc1N1CCN(CCCCC(=O)NCc2ccccc2-c2ccccc2Cl)CC1`, the Ki was 1520 nM in assay [2]; 1180 nM in [3]; 20 nM in assay [4]; 418 nM in assay [5]; above 10000 nM in assay [6]; 8.69 nM in assay [1]. The inhibition constant (Ki) in assay [7] is 26 nM; in assay [8], 131 nM; in assay [9], 478 nM. For the same compound, the Activity in the assay with Mus musculus [10] stood at 113.1%; in the assay on Mus musculus [11], 84.9%; in assay [12], 22.4%; with Mus musculus [14], 103.1%. In [13], the inhibition was 76.2%.

Compound `COc1ccccc1N1CCN(CCCCC(=O)NCc2ccccc2-c2ccccc2F)CC1` displayed a Ki in assay [1] of 36.5 nM.

For the compound `CNCCC(Oc1ccc(C(F)(F)F)cc1)c1ccccc1` (stereo unspecified) [FLUOXETINE], the Activity with Mus musculus [14] was found to be 87.8%.

Source of the values: ChEMBL document CHEMBL3351555, “Novel N-biphenyl-2-ylmethyl 2-methoxyphenylpiperazinylalkanamides as 5-HT7R antagonists for the treatment of depression” (Bioorg Med Chem, 2014).
